# Data: ChEMBL document CHEMBL4177588, “Synthesis, biological evaluation, and metabolic stability of chlorogenic acid derivatives possessing thiazole as potent inhibitors of α-MSH-stimulated melanogenesis” (Bioorg Med Chem Lett, 2017)
# Legend:
# [1] = test system: B16; experiment: Inhibition of alpha-MSH stimulated melanogenesis in mouse B16 cells; format: functional, cell-based
# [2] = Drug metabolism in human liver S9 fraction treated with 4-(Benzo[d][1,3]dioxol-5-yl)-N-(4-(trifluoromethyl)benzyl)thiazol-2-amine assessed as metabolite formation at 1 uM pretreated for 5 mins followed by NADPH/UDPGA/ PAPS addition by Q-TOF LC-MS/MS analysis; format: ADME, subcellular; settings: s9, 1 µM
# Outline: (§1)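 Human liver S9 fraction (1 mg/mL) in 50 mM Tris buffer, pH 7.5, fortified with NADPH (1 mM), UDPGA and PAPS to support oxidative, glucuronidation and sulfation pathways. Parent loss and metabolites were analysed by Q-TOF LC-MS/MS.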
# [3] = Drug metabolism in human liver S9 fraction assessed as SULT-mediated compound sulfation by measuring M1 formation at 1 uM pretreated for 5 mins followed by NADPH/UDPGA/ PAPS addition by Q-TOF LC-MS/MS analysis; format: ADME, subcellular; settings: s9, 1 µM; outline: as §1
# [4] = Drug metabolism in human liver S9 fraction assessed as UGT-mediated compound glucuronidation by measuring M2 formation at 1 uM pretreated for 5 mins followed by NADPH/UDPGA/ PAPS addition by Q-TOF LC-MS/MS analysis; format: ADME, subcellular; settings: s9, 1 µM; outline: as §1
# [5] = Drug metabolism in human liver microsomes assessed as compound oxidation at 1 uM measured after 5 mins in absence of NADPH by Q-TOF LC-MS/MS analysis; format: ADME, microsome
# [6] = Half-life in human liver S9 fraction at 1 uM pretreated for 5 mins followed by NADPH/UDPGA/ PAPS addition by Q-TOF LC-MS/MS analysis; format: ADME, subcellular; outline: as §1
# [7] = Drug metabolism in human liver S9 fraction assessed as compound oxidation by measuring (4-Benzo[1,3]dioxol-5-yl-1-oxo-thiazol-2-yl)-(4-trifluoromethyl-benzyl)-amine formation at 1 uM pretreated for 5 mins followed by NADPH/UDPGA/ PAPS addition by Q-TOF LC-MS/MS analysis; format: ADME, subcellular; settings: s9, 1 µM; outline: as §1
# [8] = Drug metabolism in human liver S9 fraction assessed as UGT-mediated compound glucuronidation by measuring M4 formation at 1 uM pretreated for 5 mins followed by NADPH/UDPGA/ PAPS addition by Q-TOF LC-MS/MS analysis; format: ADME, subcellular; settings: s9, 1 µM; outline: as §1
# [9] = Drug metabolism in human liver S9 fraction assessed as compound oxidation by measuring 4-[2-(4-Trifluoromethyl-benzylamino)-thiazol-4-yl]-benzene-1,2-diol formation at 1 uM pretreated for 5 mins followed by NADPH/UDPGA/ PAPS addition by Q-TOF LC-MS/MS analysis; format: ADME, subcellular; settings: s9, 1 µM; outline: as §1
# [10] = Drug metabolism in human liver S9 fraction assessed as SULT-mediated compound sulfation by measuring M3 formation at 1 uM pretreated for 5 mins followed by NADPH/UDPGA/ PAPS addition by Q-TOF LC-MS/MS analysis; format: ADME, subcellular; settings: s9, 1 µM; outline: as §1
IC50 [1],also measured,SMILES
2.6 µM,–,Oc1ccc(-c2csc(NCc3ccccc3C(F)(F)F)n2)cc1O
32.7 µM,Drug metabolism [2]: Metabolite_Detected,Oc1ccc(-c2csc(NCc3ccc(C(F)(F)F)cc3)n2)cc1O
11.1 µM,–,c1ccc(CNc2nc(-c3ccc4c(c3)OCO4)cs2)cc1
> 50 µM,–,Oc1ccc(-c2csc(NCc3cccc(Cl)c3)n2)cc1O
12.4 µM,–,Clc1ccccc1CNc1nc(-c2ccc3c(c2)OCO3)cs1
13.2 µM,–,Clc1cccc(CNc2nc(-c3ccc4c(c3)OCO4)cs2)c1
11.5 µM,–,Oc1ccc(-c2csc(NCc3ccc(Cl)cc3)n2)cc1O
–,Drug metabolism [3]: Metabolite_Detected; Drug metabolism [4]: Metabolite_Detected; Drug metabolism [5]: Metabolite_Detected; half-life at 1 µM [6]: 5 min,O=C(/C=C/c1ccc(O)c(O)c1)NCc1ccc(C(F)(F)F)cc1
9.6 µM,–,FC(F)(F)c1ccccc1CNc1nc(-c2ccc3c(c2)OCO3)cs1
2 µM,–,Oc1ccc(-c2csc(NCc3ccccc3Cl)n2)cc1O
15.3 µM,–,FC(F)(F)c1cccc(CNc2nc(-c3ccc4c(c3)OCO4)cs2)c1
2.1 µM,–,Oc1ccc(-c2csc(NCc3ccccc3)n2)cc1O
–,Drug metabolism [2]: Metabolite_Detected,[O-][s+]1cc(-c2ccc3c(c2)OCO3)nc1NCc1ccc(C(F)(F)F)cc1 (stereo not given)
0.9 µM,Drug metabolism [7]: Metabolite_Detected; Drug metabolism [8]: Metabolite_Detected; Drug metabolism [9]: Metabolite_Detected; half-life at 1 µM [6]: 69.3 min; Drug metabolism [10]: Metabolite_Detected,FC(F)(F)c1ccc(CNc2nc(-c3ccc4c(c3)OCO4)cs2)cc1
37.9 µM,–,Clc1ccc(CNc2nc(-c3ccc4c(c3)OCO4)cs2)cc1
1.8 µM,–,Oc1ccc(-c2csc(NCc3cccc(C(F)(F)F)c3)n2)cc1O
